Test results: ChEMBL document CHEMBL4673386, “The Bicyclic Form of galacto-Noeurostegine Is a Potent Inhibitor of β-Galactocerebrosidase” (ACS Med Chem Lett, 2021)

How the values were obtained:
[1] = Inhibition of green coffee beans beta-galactosidase using […] as substrate preincubated for 30 mins followed by substrate addition by UV-vis spectrophotometry analysis; parameters: species or system Coffea arabica
[2] = molecular target: T1, Galactocerebrosidase (Mus musculus, UniProt P54818); assay: Inhibition of mouse N-terminal His6-tagged GALC expressed in HEK293T cells using p-nitrophenyl-beta-D-galactopyranoside as substrate
T1 sequence (P54818 whole entry): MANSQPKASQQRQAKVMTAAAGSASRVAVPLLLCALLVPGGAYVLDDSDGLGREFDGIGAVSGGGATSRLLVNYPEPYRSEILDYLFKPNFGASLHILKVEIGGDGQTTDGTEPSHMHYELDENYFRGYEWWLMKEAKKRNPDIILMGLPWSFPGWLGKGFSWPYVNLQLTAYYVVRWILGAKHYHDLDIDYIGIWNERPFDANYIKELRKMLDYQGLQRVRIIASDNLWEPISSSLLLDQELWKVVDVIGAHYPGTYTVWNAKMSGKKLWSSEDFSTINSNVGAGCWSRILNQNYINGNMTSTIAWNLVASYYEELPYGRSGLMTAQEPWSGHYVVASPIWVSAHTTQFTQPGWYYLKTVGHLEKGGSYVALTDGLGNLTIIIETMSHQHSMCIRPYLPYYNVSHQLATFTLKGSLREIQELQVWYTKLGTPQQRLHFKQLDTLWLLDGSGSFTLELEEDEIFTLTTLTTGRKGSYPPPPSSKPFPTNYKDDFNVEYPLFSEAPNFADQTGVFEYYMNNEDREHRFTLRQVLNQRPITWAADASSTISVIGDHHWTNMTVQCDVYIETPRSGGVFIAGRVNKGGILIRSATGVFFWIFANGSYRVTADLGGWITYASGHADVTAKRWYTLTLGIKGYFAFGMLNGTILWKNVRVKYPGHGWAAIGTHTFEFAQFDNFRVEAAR

[3] = Inhibition of Aspergillus oryzae beta-galactosidase using […] as substrate preincubated for 30 mins followed by substrate addition by UV-vis spectrophotometry analysis
[4] = Inhibition of Escherichia coli beta-galactosidase using […] as substrate preincubated for 30 mins followed by substrate addition by UV-vis spectrophotometry analysis
[5] = molecular target: T2, Galactocerebrosidase (Mus musculus) (UniProt P54818); assay: Stabilization of mouse N-terminal His6-tagged GALC expressed in HEK293T cells assessed as change in melting temperature at pH 7.4 by differential scanning fluorimetry; type: cell-based
T2 sequence (whole entry): T1 sequence (P54818 whole entry)
In short: (§1)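 GALC thermal melt curves recorded with and without ligand at 0.5 mM, at pH values from 4.6 to 7.4. Tm is read from each curve, and ΔTm is taken against GALC alone at the same pH. Runs were done in triplicate.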

[6] = molecular target: T2, Galactocerebrosidase (Mus musculus); assay: Stabilization of mouse N-terminal His6-tagged GALC expressed in HEK293T cells assessed as melting temperature at 0.5 mM at pH 4.6 by differential scanning fluorimetry (reference value: 62.2 degreeC); type: cell-based; in short: as §1
[7] = molecular target: T2, Galactocerebrosidase (Mus musculus); assay: Stabilization of mouse N-terminal His6-tagged GALC expressed in HEK293T cells assessed as change in melting temperature at pH 6.6 by differential scanning fluorimetry; type: cell-based; in short: as §1
[8] = molecular target: T2, Galactocerebrosidase (Mus musculus); assay: Stabilization of mouse N-terminal His6-tagged GALC expressed in HEK293T cells assessed as change in melting temperature at pH 4.6 by differential scanning fluorimetry; type: cell-based; in short: as §1
[9] = molecular target: T2, Galactocerebrosidase (Mus musculus); assay: Stabilization of mouse N-terminal His6-tagged GALC expressed in HEK293T cells assessed as melting temperature at 0.5 mM at pH 6.6 by differential scanning fluorimetry (reference value: 59.6 degreeC); type: cell-based; in short: as §1
[10] = molecular target: T2, Galactocerebrosidase (Mus musculus); assay: Stabilization of mouse N-terminal His6-tagged GALC expressed in HEK293T cells assessed as melting temperature at 0.5 mM at pH 7.4 by differential scanning fluorimetry (reference value: 53.4 degreeC); type: cell-based; in short: as §1
[11] = molecular target: T2, Galactocerebrosidase (Mus musculus); assay: Stabilization of mouse N-terminal His6-tagged GALC expressed in HEK293T cells assessed as melting temperature at 0.5 mM at pH 5.6 by differential scanning fluorimetry (reference value: 62.8 degreeC); type: cell-based; in short: as §1
[12] = molecular target: T2, Galactocerebrosidase (Mus musculus); assay: Stabilization of mouse N-terminal His6-tagged GALC expressed in HEK293T cells assessed as change in melting temperature at pH 5.6 by differential scanning fluorimetry; type: cell-based; in short: as §1

SMILES | Ki [1] | Ki [2] | Ki [3] | Ki [4] | ΔTm [5] | Tm [6] | ΔTm [7] | ΔTm [8] | Tm [9] | Tm [10] | Tm [11] | ΔTm [12]
OC[C@@H]1[C@H](O)[C@H](O)[C@@H]2CC[C@H]1N2 | > 1000 µM | 2300 µM | 0.13 µM | > 1000 µM | – | – | – | – | – | – | – | –
OC[C@@H]1[C@H](O)[C@H](O)[C@]2(O)CC[C@H]1N2 | > 1000 µM | 7 µM | 0.031 µM | > 1000 µM | 1.4 °C | 68 °C | 5.4 °C | 5.8 °C | 65 °C | 54.8 °C | 68 °C | 5.2 °C
